Active and inactive are the calls of the source. The calls are words filed in the database; no cut-off is given here.
Experiments:
Leishmania donovani [1] = experiment: Antileishmanial activity against intracellular amastigote stage of Leishmania donovani MHOM/ET/67/HU3 infected in human THP1 cells after 3 days by confocal microscopy; format: functional, organism-based; details: MHOM/ET/67/HU3, THP-1, 72 h
[2] = Cytotoxicity against human THP1 cells infected with intracellular amastigote stage of Leishmania donovani MHOM/ET/67/HU3; format: cell-based, THP-1
In short: (§1)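 Host THP-1 cytotoxicity was taken from the same intracellular amastigote images (PMA-differentiated, infected, 3-day compound exposure) by counting cell numbers normalized to 1 % DMSO. CC₅₀ is the average of duplicates; SI was calculated from EC₅₀ and CC₅₀.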

[3] = Selectivity index, ratio of IC50 for human THP1 cells to IC50 for intracellular amastigote stage of Leishmania donovani MHOM/ET/67/HU3; format: toxicity, cell-based, THP-1; details: read-out: Selectivity Index; in short: as §1
Trypanosoma cruzi [4] = experiment: Antitrypanosomal activity against intracellular Trypanosoma cruzi infected in human U2OS cells after 48 hrs by confocal microscopy; format: functional, organism-based
In short: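 T. cruzi tissue-culture trypomastigotes were raised in LLC-MK2 cells. U2OS cells and parasites were mixed, dispensed onto compound plates and incubated 48 h at 37 °C, 5 % CO₂. Cells were fixed with 4 % paraformaldehyde, DRAQ5-stained and imaged by confocal microscopy to count parasites and infection ratio. Controls: benznidazole 400 µM and 1 % DMSO. EC₅₀ derived from infection ratio normalized to the controls.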

[5] = Cytotoxicity against human U2OS cells infected with intracellular Trypanosoma cruzi; format: cell-based
In short: (§2)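 U2OS cytotoxicity was measured in the same 48 h T. cruzi infection assay by counting host cell numbers in the DRAQ5-stained confocal images to give CC₅₀. SI was calculated from EC₅₀ and CC₅₀.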

[6] = Selectivity index, ratio of IC50 for human U2OS cells to IC50 for intracellular Trypanosoma cruzi; format: toxicity, cell-based; details: U2OS cells versus intracellular Trypanosoma cruzi, read-out: Selectivity Index; in short: as §2
Leishmania donovani [7] = experiment: Antileishmanial activity against extracellular promastigote stage of Leishmania donovani MHOM/ET/67/HU3 incubated for 28 hrs followed by additional 20 hrs incubation
Leishmania donovani [8] = experiment: Antileishmanial activity against intracellular amastigote stage of Leishmania donovani MHOM/ET/67/HU3 infected in human THP1 cells assessed as reduction in parasite count at 12.5 uM after 3 days by confocal microscopy; format: functional, organism-based; details: THP-1
Trypanosoma cruzi [9] = experiment: Antitrypanosomal activity against intracellular Trypanosoma cruzi infected in human U2OS cells assessed as reduction in parasite count at 400 uM after 48 hrs by confocal microscopy; format: functional, organism-based
Trypanosoma cruzi [10] = experiment: Antitrypanosomal activity against intracellular Trypanosoma cruzi infected in human U2OS cells assessed as reduction in parasite count at 12.5 uM after 48 hrs by confocal microscopy; format: functional, organism-based
Trypanosoma cruzi [11] = experiment: Antitrypanosomal activity against intracellular Trypanosoma cruzi infected in human U2OS cells assessed as reduction in parasite count at 6.25 uM after 48 hrs by confocal microscopy; format: functional, organism-based

Row | EC50 (Leishmania donovani [1]) | EC50 (Trypanosoma cruzi [4]) | EC50 (Leishmania donovani [7]) | SMILES | CC50 [2] | selectivity ratio [3] | CC50 [5] | selectivity ratio [6] | growth inhibition (GI) (Leishmania donovani [8]) | growth inhibition (GI) (Trypanosoma cruzi [9]) | growth inhibition (GI) (Trypanosoma cruzi [10]) | inhibition (Trypanosoma cruzi [4]) | growth inhibition (GI) (Trypanosoma cruzi [11])
1 | 22.6 µM | 12.5 µM | 4.98 µM | CC(C)(C)c1cccc(CN2C3=NCCN3c3ccccc32)c1 | > 50 µM | > 2.21 | 34.6 µM | 2.77 | – | – | – | – | –
2 | > 50 µM | > 50 µM | – | Cc1cc(C)cc(CN2C3=NCCN3c3ccccc32)c1 | > 50 µM | – | > 50 µM | – | – | – | – | – | –
3 | 10.3 µM | > 50 µM | 3.11 µM | FC(F)(F)c1ccc(-c2ccc(CN3C4=NCCN4c4ccccc43)cc2)cc1 | 30 µM | 2.91 | > 50 µM | – | – | – | – | – | –
4 | > 50 µM | > 50 µM | – | Cc1cc2c(cc1C)N(Cc1ccc(C(C)(C)C)cc1)C1=NCCN12 | > 50 µM | – | > 50 µM | – | – | – | – | – | –
5 | 25.3 µM | 12.7 µM | 20.8 µM | CC(C)(C)c1ccc(CCN2C3=NCCN3c3ccccc32)cc1 | > 50 µM | > 1.98 | 21 µM | 1.65 | – | – | – | – | –
6 | 17.8 µM | 7.45 µM | 1.75 µM | Cc1ccc(-c2ccc(CN3C4=NCCN4c4ccccc43)cc2)cc1 | 27.1 µM | 1.52 | 10.3 µM | 1.38 | – | – | – | – | –
7 | 13.7 µM | 5.56 µM | – | Clc1ccc(-c2ccc(CN3C4=NCCN4c4ccccc43)cc2)cc1 | 20 µM | 1.46 | 9.36 µM | 1.7 | – | – | – | – | –
8 | – | – | 0.22 µM | C[C@@H]1[C@H](O)[C@@H](C)/C=C/C=C/C=C/C=C/C=C/C=C/C=C/[C@H](O[C@@H]2O[C@H](C)[C@@H](O)[C@H](N)[C@@H]2O)C[C@@H]2O[C@](O)(C[C@@H](O)C[C@@H](O)[C@H](O)CC[C@@H](O)C[C@@H](O)CC(=O)O[C@H]1C)C[C@H](O)[C@H]2C(=O)O [AMPHOTERICIN B] | – | 30.2 | – | – | Active | – | – | – | –
9 | – | 20.7 µM | – | O=C(Cn1ccnc1[N+](=O)[O-])NCc1ccccc1 [BENZNIDAZOLE] | – | – | > 50 µM | > 2.42 | – | Active | inactive | – | –
10 | 3.05 µM | 1.1 µM | 1.25 µM | CC(C)(C)c1ccc(CN2C3=NCCN3c3ccccc32)cc1 | > 50 µM | > 16.4 | 36.5 µM | 33.2 | Active | – | – | Dose-dependent effect | Active
11 | > 50 µM | – | – | N#Cc1ccc(CN2C3=NCCN3c3ccccc32)cc1 | > 50 µM | – | – | – | – | – | – | – | –
12 | 7.33 µM | 6.21 µM | 2.22 µM | CC(C)(C)c1ccc(CN2C3=NCCN3c3cc(Cl)ccc32)cc1 | 12.5 µM | 1.71 | 44.6 µM | – | – | – | – | – | –
13 | > 50 µM | – | – | FC(F)(F)Oc1ccc(CN2C3=NCCN3c3ccccc32)cc1 | > 50 µM | – | – | – | – | – | – | – | –
14 | > 50 µM | > 50 µM | – | CC(C)c1ccc(CN2C3=NCCN3c3ccccc32)cc1 | > 50 µM | – | > 50 µM | – | inactive | – | – | – | –
15 | > 50 µM | > 50 µM | – | c1ccc(CN2C3=NCCN3c3ccccc32)nc1 | > 50 µM | – | > 50 µM | – | – | – | – | – | –
16 | > 50 µM | – | – | CS(=O)(=O)c1ccc(CN2C3=NCCN3c3ccccc32)cc1 | > 50 µM | – | – | – | – | – | – | – | –
17 | > 50 µM | 13.4 µM | – | FC(F)(F)c1ccc(CN2C3=NCCN3c3ccccc32)cc1 | > 50 µM | – | > 50 µM | > 3.75 | – | – | – | – | –

Row | EC50 (Leishmania donovani [1]) | EC50 (Trypanosoma cruzi [4]) | EC50 (Leishmania donovani [7]) | SMILES | CC50 [2] | selectivity ratio [3] | CC50 [5] | selectivity ratio [6] | growth inhibition (GI) (Leishmania donovani [8]) | growth inhibition (GI) (Trypanosoma cruzi [9]) | growth inhibition (GI) (Trypanosoma cruzi [10]) | inhibition (Trypanosoma cruzi [4]) | growth inhibition (GI) (Trypanosoma cruzi [11])
18 | 5.29 µM | 2.1 µM | 1.48 µM | c1ccc(-c2ccc(CN3C4=NCCN4c4ccccc43)cc2)cc1 | 39.7 µM | 7.5 | 18.8 µM | 8.95 | – | – | – | – | –
19 | 11 µM | 19.6 µM | 1.8 µM | Cc1ccc2c(c1)N1CCN=C1N2Cc1ccc(C(C)(C)C)cc1 | 28.1 µM | 2.55 | > 50 µM | > 2.28 | – | – | – | – | –
20 | 5.2 µM | > 50 µM | 1.53 µM | FC(F)(F)Oc1ccc(-c2ccc(CN3C4=NCCN4c4ccccc43)cc2)cc1 | 11 µM | 2.11 | > 50 µM | – | – | – | – | – | –
21 | 12.5 µM | 38.7 µM | 2.01 µM | c1ccc(Oc2ccc(CN3C4=NCCN4c4ccccc43)cc2)cc1 | 48 µM | 3.82 | 20 µM | 0.52 | – | – | – | – | –
22 | > 50 µM | – | – | c1ccc(CN2C3=NCCN3c3ccccc32)cc1 | > 50 µM | – | – | – | – | – | – | – | –
23 | 12.5 µM | 3.09 µM | 2.73 µM | CC(C)(C)c1ccc(CN2C3=NCCCN3c3ccccc32)cc1 | > 50 µM | > 3.98 | > 50 µM | > 16.2 | – | – | – | – | –
24 | 42 µM | 33.7 µM | – | CCc1ccc(CN2C3=NCCN3c3ccccc32)cc1 | > 50 µM | > 1.19 | > 50 µM | > 1.48 | – | – | – | – | –
25 | 39.4 µM | 36 µM | – | CC(C)(C)c1ccc(C(=O)CN2C3=NCCN3c3ccccc32)cc1 | > 50 µM | > 1.27 | > 50 µM | > 1.39 | – | – | – | – | –
26 | 10.2 µM | > 50 µM | 2.34 µM | COc1ccc(-c2ccc(CN3C4=NCCN4c4ccccc43)cc2)cc1 | 23 µM | 2.25 | > 50 µM | – | – | – | – | – | –
27 | 27.4 µM | 8.7 µM | – | CC(C)(C)c1ccc(OCCN2C3=NCCN3c3ccccc32)cc1 | 33.1 µM | 1.21 | 37.9 µM | 4.36 | – | – | – | – | –
28 | > 50 µM | > 50 µM | – | Fc1ccc(CN2C3=NCCN3c3ccccc32)cc1 | > 50 µM | – | > 50 µM | – | – | – | – | – | –
29 | 14 µM | 8.24 µM | 1.26 µM | CC(C)(C)c1ccc(CN2C3=NCCN3c3cc(F)ccc32)cc1 | > 50 µM | > 3.57 | 50 µM | 6.07 | – | – | – | – | –
30 | 32.5 µM | 4.49 µM | 9.22 µM | Fc1ccc(F)c(-c2ccc(CN3C4=NCCN4c4ccccc43)cc2)c1 | > 50 µM | > 1.54 | 9.61 µM | 2.14 | – | – | – | – | –
31 | 5.4 µM | 1.6 µM | 1.71 µM | c1ccc2c(c1)N1CCN=C1N2Cc1ccc(C2CCCCC2)cc1 | 22.8 µM | 4.19 | 6.1 µM | 3.81 | – | – | – | – | –
32 | 8.88 µM | 8.89 µM | 1.49 µM | Fc1ccc(-c2ccc(CN3C4=NCCN4c4ccccc43)cc2)cc1 | 35 µM | 3.94 | > 50 µM | > 5.62 | – | – | – | – | –
33 | > 50 µM | > 50 µM | – | CC(C)(C)c1ccc(CN2C3=NC(=O)CN3c3ccccc32)cc1 | > 50 µM | – | > 50 µM | – | – | – | – | – | –

Row | SMILES | EC50 (Leishmania donovani [1]) | EC50 (Trypanosoma cruzi [4]) | EC50 (Leishmania donovani [7]) | CC50 [2] | selectivity ratio [3] | CC50 [5] | selectivity ratio [6] | growth inhibition (GI) (Leishmania donovani [8]) | growth inhibition (GI) (Trypanosoma cruzi [9]) | growth inhibition (GI) (Trypanosoma cruzi [10]) | inhibition (Trypanosoma cruzi [4]) | growth inhibition (GI) (Trypanosoma cruzi [11])
34 | CCCCCCCCCCCCCCCCOP(=O)([O-])OCC[N+](C)(C)C [MILTEFOSINE] | 4.83 µM | – | 11.1 µM | 18.9 µM | 3.91 | – | – | Active | – | – | – | –

Reference: ChEMBL document CHEMBL3352366, “Synthesis and biological evaluation of 2,3-dihydroimidazo[1,2-a]benzimidazole derivatives against Leishmania donovani and Trypanosoma cruzi” (Eur J Med Chem, 2014)
